Test results from article PMC7649109 (International Journal for Parasitology: Drugs and Drug …, 2020).
Several values for one entry are separate records, joined by “and”; a condition that tells them apart may be missing. Equal entries are not always repeated. Where two headings read alike, the source gives them in different places.

Assays:
[1] = system: T. brucei B48; experiment: resazurin viability assay, multi-drug resistant T. brucei B48; assay type: cell-based, Trypanosoma brucei; conditions: for RF (Resistance factor): Table 5; for RF (Resistance factor) / R. F (Resistance factor): B48 versus s427 WT; for EC50: Trypanosoma brucei; for R. F (Resistance factor): Table 1
Summary of the method: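 s427 wild-type and B48 T. b. brucei bloodstream forms cultured in HMI-9 with 10% FBS at 37 °C/5% CO2. Wells of 2 × 10^4 cells received 23 doubling dilutions (1% v/v DMSO) plus no-drug controls for 48 h, followed by resazurin and 24 h more incubation. EC50 from ≥3 independent determinations. […]; unpaired two-tailed t-test versus s427.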

[2] = system: Trypanosoma congolense IL3000; experiment: resazurin viability assay, T. congolense IL3000 bloodstream forms; assay type: cell-based
Summary of the method: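 Bloodstream-form parasites were grown in MEM base with 10% goat serum, 14 μL/L β-mercaptoethanol, glutamine and antibiotics at 34 °C/5% CO2. Cells at 5 × 10^4/well were exposed to 23 doubling dilutions plus no-drug controls, with DMSO held at 1% (v/v) per well, for 48 h. Resazurin was then added for a further 24 h. EC50 is the mean ± SEM of ≥3 independent determinations.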

[3] = system: Trypanosoma congolense 6C3; experiment: resazurin viability assay, diminazene-resistant T. congolense clone 6C3; assay type: cell-based; conditions: for RF (Resistance factor): Table 6; for EC50: Trypanosoma congolense, T. congolense 6C3
Summary of the method: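 IL3000 and diminazene-resistant 6C3 T. congolense bloodstream forms grown in MEM base with 10% goat serum, 14 μL/L β-mercaptoethanol, glutamine and antibiotics at 34 °C/5% CO2. 5 × 10^4 cells/well exposed to 23 doubling dilutions (1% v/v DMSO) plus no-drug controls for 48 h, then resazurin for a further 24 h. EC50 from ≥3 independent determinations. RF = […]; unpaired two-tailed t-test versus IL3000.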

[4] = system: RAW 246.7 cell line; experiment: cytotoxicity, resazurin assay on RAW 246.7 cell line; assay type: cell-based, murine
[5] = as above; assay type: cell-based, murine; conditions: mouse, RAW 264.7 macrophage cells (also printed RAW 246.7)
[6] = system: U937 cell line; experiment: cytotoxicity, resazurin assay on U937 cell line; assay type: cell-based, human
[7] = cytotoxicity, resazurin assay on U937 cell line; assay type: cell-based, human; conditions: human, U937 cells
[8] = system: T. brucei S427WT; experiment: resazurin viability assay, T. brucei s427 wild-type bloodstream forms; assay type: cell-based; conditions: Trypanosoma brucei
Summary of the method: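 Bloodstream forms grown in complete HMI-9 with 10% fetal bovine serum at 37 °C/5% CO2. 2 × 10^4 cells/well were exposed for 48 h to 23 doubling dilutions of the test compound or extract, with no-drug controls and 1% (v/v) DMSO per well. Resazurin was then added for a further 24 h. EC50 is the mean ± SEM of at least 3 independent determinations.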

[9] = read-out: EC50, AVG ± SEM, Table 5, purified compounds, T. b. brucei B48, n = 3
[10] = read-out: EC50, AVG ± SEM, Table 6, purified compounds, n = 3
[11] = read-out: EC50, AVG ± SEM, Table 5, purified compounds, T. b. brucei s427 WT, n = 3
[12] = read-out: EC50, AVG ± SEM, Table 2, control, footnote b: EC50 in μM

SMILES: C=CC(C)(C)c1c(O)cc2c(c1O)C(=O)C[C@@H](c1ccc(O)cc1)O2 [Compound 2, 6-(1,1-dimethylallyl)naringenin]
- RF (Resistance factor) [1]: 1.02
- EC50 [1, 9]: 2.28 µg/mL and 6.69 µM
- EC50 [2, 10]: 7.35 µg/mL and 21.6 µM
- RF (Resistance factor) ([3]; 6C3 versus IL3000): 0.77
- EC50 [3, 10]: 5.69 µg/mL and 16.7 µM
- Selectivity Index (SI) Tbb427 WT ([4]; EC50 (RAW 246.7)/EC50 (T. b. brucei 427 WT)): 35.7
- Selectivity Index (SI) TcoIL3000 ([4]; EC50 (RAW 246.7)/EC50 (T. congolense IL3000)): 14.0
- EC50 at 24 h [5]: 79.9 µg/mL and 235 µM
- Selectivity Index (SI) Tbb427 WT ([6]; EC50 (U937)/EC50 (T. b. brucei 427 WT)): 22.8
- Selectivity Index (SI) TcoIL3000 ([6]; EC50 (U937)/EC50 (T. congolense IL3000)): 9.0
- EC50 at 24 h [7]: 51.2 µg/mL and 150 µM
- EC50 [8, 11]: 2.24 µg/mL and 6.58 µM

SMILES: N=C(N)c1ccc(/N=N/Nc2ccc(C(=N)N)cc2)cc1 [Diminazene]
- EC50 [2, 12]: 0.2 ± 0.03 µM
- EC50 [2, 10]: 0.15 ± 0.03 µM
- R. F (Resistance factor) ([3]; Table 2, 6C3 versus IL3000): 7.75
- RF (Resistance factor) ([3]; 6C3 versus IL3000): 9.81
- RF (Resistance factor) ([3]; 6C3 versus IL3000, listed as diminazene): 9.8
- EC50 [3, 12]: 1.51 ± 0.09 µM
- EC50 [3, 10]: 1.45 ± 0.04 µM

SMILES: N=C(N)c1ccc(OCCCCCOc2ccc(C(=N)N)cc2)cc1 [Pentamidine]
- R. F (Resistance factor) [1]: 157.84
- R. F (Resistance factor) ([1]; listed as pentamidine): 158
- RF (Resistance factor) [1]: 144.08
- RF (Resistance factor) ([1]; listed as pentamidine): 144
- EC50 ([1]; read-out: EC50, AVG ± SEM, Table 1, control, footnote b: EC50 in μM, T. brucei B48): 0.482 ± 0.02 µM
- EC50 [1, 9]: 0.493 ± 0.04 µM
- EC50 ([8]; read-out: EC50, AVG ± SEM, Table 1, control, footnote b: EC50 in μM, T. brucei s427 WT): 0.0031 ± 0.0003 µM
- EC50 [8, 11]: 0.0034 ± 0.0004 µM
